According to ChEMBL document CHEMBL1268908, “Design, synthesis, radiolabeling, and in vivo evaluation of carbon-11 labeled N-[2-[4-(3-cyanopyridin-2-yl)piperazin-1-yl]ethyl]-3-methoxybenzamide, a potential positron emission tomography tracer for the dopamine D(4) receptors” (J Med Chem, 2010):
The source made the active and inactive calls. The calls are words filed in the database; no cut-off is given here.

Columns and labels:
[1] = molecular target: Sigma non-opioid intracellular receptor 1 (Homo sapiens) (UniProt Q99720); test: Displacement of [3H](+)-pentazocine from human sigma 1 receptor expressed in MCF7 cells at 1 uM after 180 mins by scintillation counting; format: cell-based
Summary of the method: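 Membranes from MCF-7 cells stably expressing cloned human σ1 receptor, 0.01–0.05 mg/mL protein, in 50 mM Tris pH 8.0. Incubated 180 min at 37 °C with shaking with 1 nM [3H]-(+)-pentazocine and 1 μM compound; BD1063 defined nonspecific binding. Filtered on PEI-treated GF/C, washed with ice-cold buffer, scintillation counted; triplicates, 3–4 experiments.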

[2] = molecular target: D(2) dopamine receptor (Rattus norvegicus) (UniProt P61169); test: Displacement of [3H]MSP from rat dopamine D2L receptor expressed in HEK293 cells at 1 uM after 90 mins by scintillation counting; format: cell-based
Summary of the method: (§1)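 HEK293 membranes stably expressing rat D2 or human 5-HT1A, 5-HT2A or 5-HT2C receptors, used fresh. Incubated 90 min at 25 °C in 50 mM Tris pH 7.4 with about […] radioligand and 1 μM compound (DMSO or DMF stock diluted ≥1:1000). Nonspecific binding defined by (+)-butaclamol for D2, NAN-190 for 5-HT1A and mianserin for 5-HT2A/2C. PEI-GF/C filtration, scintillation count; % displacement from triplicates, 3–4 repeats.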

[3] = molecular target: T1, D(4) dopamine receptor (Rattus norvegicus, UniProt P30729); test: Displacement of [3H]MSP from rat dopamine D4 receptor expressed in HEK293 cells after 90 mins by scintillation counting; format: cell-based
T1 sequence (P30729 whole entry): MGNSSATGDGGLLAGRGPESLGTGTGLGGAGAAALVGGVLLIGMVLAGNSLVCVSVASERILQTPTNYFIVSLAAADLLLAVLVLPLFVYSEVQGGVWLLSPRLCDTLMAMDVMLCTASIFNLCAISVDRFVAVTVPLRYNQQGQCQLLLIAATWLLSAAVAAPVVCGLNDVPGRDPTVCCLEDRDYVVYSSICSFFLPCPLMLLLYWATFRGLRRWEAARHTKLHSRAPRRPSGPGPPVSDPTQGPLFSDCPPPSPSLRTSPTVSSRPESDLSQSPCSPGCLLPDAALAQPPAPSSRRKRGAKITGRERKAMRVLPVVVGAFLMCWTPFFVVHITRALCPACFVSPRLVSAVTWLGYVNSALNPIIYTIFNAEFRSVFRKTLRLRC
Summary of the method: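 Competition binding on fresh membranes from HEK293 cells stably expressing rat D4 receptor, with about […] [3H]methylspiperone for 90 min at 25 °C in 50 mM Tris pH 7.4; (+)-butaclamol defined nonspecific binding. Filtered and scintillation counted. IC50 converted to Ki by Cheng–Prusoff; triplicates, 3–4 experiments.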

[4] = molecular target: T2, 5-hydroxytryptamine receptor 2C (Homo sapiens) (UniProt P28335); test: Displacement of [3H]mesulergine from human 5HT2C receptor expressed in HEK293 cells at 1 uM after 90 mins by scintillation counting; format: cell-based; summary of the method: as §1
T2 sequence (whole entry): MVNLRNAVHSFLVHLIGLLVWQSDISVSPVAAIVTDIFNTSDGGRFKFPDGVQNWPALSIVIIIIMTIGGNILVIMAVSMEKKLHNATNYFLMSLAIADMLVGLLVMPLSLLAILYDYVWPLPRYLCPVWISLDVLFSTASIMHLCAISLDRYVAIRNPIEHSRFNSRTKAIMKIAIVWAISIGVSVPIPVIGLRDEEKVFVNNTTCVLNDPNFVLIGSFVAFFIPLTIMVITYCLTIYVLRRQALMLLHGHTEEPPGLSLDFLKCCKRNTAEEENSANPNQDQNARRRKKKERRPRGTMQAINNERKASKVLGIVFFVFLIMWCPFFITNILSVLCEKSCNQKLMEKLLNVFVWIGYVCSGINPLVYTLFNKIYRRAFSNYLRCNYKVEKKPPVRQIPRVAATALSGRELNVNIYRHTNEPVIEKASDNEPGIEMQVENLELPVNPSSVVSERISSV

[5] = Lipophilicity, log P of the compound; format: physicochemical; conditions: octanol/water
[6] = system: Plasma; test: Drug level in CD1 mouse plasma at 10 mg/kg, ip after 30 to 60 mins; format: ADME, organism-based; parameters: dose 10 mg/kg, route intraperitoneal; conditions: in vivo
Summary of the method: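 Male CD1 mice, 25–30 g, given 10 mg/kg ip in ethanol/PEG 40/saline (10:40:50). Killed at 15–240 min. Plasma (0.2 mL) alkalinised and extracted into dichloromethane with a 1-(2-thiazolyl)piperazine internal standard, then run on gradient reversed-phase HPLC-UV at 264 nm; quantification limit about 100 ng/mL. Mean ± SD, n = 3.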

[7] = Dissociation constant, pKa of the compound; format: physicochemical
[8] = molecular target: T3, 5-hydroxytryptamine receptor 1A (Homo sapiens) (UniProt P08908); test: Displacement of [3H]MPPF from human 5HT1A receptor expressed in HEK293 cells at 1 uM after 90 mins by scintillation counting; format: cell-based; summary of the method: as §1
T3 sequence (whole entry): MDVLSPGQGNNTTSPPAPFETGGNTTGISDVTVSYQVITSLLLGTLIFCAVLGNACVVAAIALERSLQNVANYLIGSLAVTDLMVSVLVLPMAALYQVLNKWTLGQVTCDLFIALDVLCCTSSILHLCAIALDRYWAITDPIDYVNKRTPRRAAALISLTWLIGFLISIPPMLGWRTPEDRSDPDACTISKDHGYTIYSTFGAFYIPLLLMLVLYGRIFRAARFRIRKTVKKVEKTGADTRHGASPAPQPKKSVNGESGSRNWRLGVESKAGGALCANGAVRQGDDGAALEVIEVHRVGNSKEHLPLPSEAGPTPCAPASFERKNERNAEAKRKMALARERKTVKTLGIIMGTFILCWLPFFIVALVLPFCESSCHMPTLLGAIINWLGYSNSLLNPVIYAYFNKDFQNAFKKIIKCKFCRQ

[9] = Drug level in CD1 mouse plasma at 10 mg/kg, ip after 15 mins; format: ADME, organism-based; parameters: dose 10 mg/kg, route intraperitoneal; conditions: read-out: Drug uptake
[10] = Drug level in CD1 mouse brain at 10 mg/kg, ip after 15 mins; format: ADME, organism-based; parameters: dose 10 mg/kg, route intraperitoneal; conditions: read-out: Drug uptake
[11] = molecular target: Cannabinoid receptor 1 (Rattus norvegicus) (UniProt P20272); test: Displacement of [3H]CP55940 from CB1 receptor in rat brain at 1 uM after 180 mins by scintillation counting
[12] = molecular target: D(3) dopamine receptor (Homo sapiens) (UniProt P35462); test: Displacement of [3H]MSP from human dopamine D3 receptor expressed in CHO-K1 cells at 1 uM after 90 mins by scintillation counting; format: cell-based
Summary of the method: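 Frozen CHO-K1 membranes carrying human D3 receptor, incubated with about […] [3H]methylspiperone and 1 μM compound for 90 min at 25 °C in 50 mM Tris pH 7.4. Nonspecific binding defined with 5 μM 7-OH-DPAT. Filtered on PEI-treated GF/C and scintillation counted; triplicate points, experiment repeated 3–4 times.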

[13] = molecular target: 5-hydroxytryptamine receptor 2A (Homo sapiens) (UniProt P28223); test: Displacement of [3H]MSP from human 5HT2A receptor expressed in HEK293 cells at 1 uM after 90 mins by scintillation counting; format: cell-based; summary of the method: as §1
[14] = molecular target: T4, D(4) dopamine receptor (Rattus norvegicus) (UniProt P30729); test: Agonist activity at rat dopamine D4 receptor expressed in HEK293 cells assessed as decrease in forskolin-stimulated levels of cAMP accumulation up to 10 uM; format: functional, cell-based
T4 sequence (whole entry): T1 sequence (P30729 whole entry)

[15] = Distribution coefficient, log D of the compound at pH 7.4; format: physicochemical; conditions: octanol/water
[16] = Drug level in CD1 mouse plasma at 10 mg/kg, ip after 30 mins; format: ADME, organism-based; parameters: dose 10 mg/kg, route intraperitoneal; conditions: read-out: Drug uptake
[17] = Drug level in CD1 mouse brain at 10 mg/kg, ip after 30 mins; format: ADME, organism-based; parameters: dose 10 mg/kg, route intraperitoneal; conditions: read-out: Drug uptake

Chain of Sigma non-opioid intracellular receptor 1 (Homo sapiens) (Q99720 whole entry): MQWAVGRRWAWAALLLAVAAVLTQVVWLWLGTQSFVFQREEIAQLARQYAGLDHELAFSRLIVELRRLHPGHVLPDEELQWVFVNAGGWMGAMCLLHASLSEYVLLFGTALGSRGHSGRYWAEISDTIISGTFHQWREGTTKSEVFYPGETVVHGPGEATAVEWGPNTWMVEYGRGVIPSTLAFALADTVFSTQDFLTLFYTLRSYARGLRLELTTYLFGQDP
Chain of D(2) dopamine receptor (Rattus norvegicus) (P61169 whole entry): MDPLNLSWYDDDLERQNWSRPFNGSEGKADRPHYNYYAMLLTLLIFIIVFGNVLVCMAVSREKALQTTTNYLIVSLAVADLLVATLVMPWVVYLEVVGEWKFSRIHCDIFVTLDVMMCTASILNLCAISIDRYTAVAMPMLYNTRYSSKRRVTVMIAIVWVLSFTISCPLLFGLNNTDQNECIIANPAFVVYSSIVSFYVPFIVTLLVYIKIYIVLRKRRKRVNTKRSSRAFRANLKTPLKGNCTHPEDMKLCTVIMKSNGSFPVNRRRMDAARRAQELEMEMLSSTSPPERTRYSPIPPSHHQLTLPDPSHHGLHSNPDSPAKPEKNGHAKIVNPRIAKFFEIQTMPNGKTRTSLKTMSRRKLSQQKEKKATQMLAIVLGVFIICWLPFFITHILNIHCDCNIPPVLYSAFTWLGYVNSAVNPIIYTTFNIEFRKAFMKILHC
Chain of 5-hydroxytryptamine receptor 2A (Homo sapiens) (P28223 whole entry): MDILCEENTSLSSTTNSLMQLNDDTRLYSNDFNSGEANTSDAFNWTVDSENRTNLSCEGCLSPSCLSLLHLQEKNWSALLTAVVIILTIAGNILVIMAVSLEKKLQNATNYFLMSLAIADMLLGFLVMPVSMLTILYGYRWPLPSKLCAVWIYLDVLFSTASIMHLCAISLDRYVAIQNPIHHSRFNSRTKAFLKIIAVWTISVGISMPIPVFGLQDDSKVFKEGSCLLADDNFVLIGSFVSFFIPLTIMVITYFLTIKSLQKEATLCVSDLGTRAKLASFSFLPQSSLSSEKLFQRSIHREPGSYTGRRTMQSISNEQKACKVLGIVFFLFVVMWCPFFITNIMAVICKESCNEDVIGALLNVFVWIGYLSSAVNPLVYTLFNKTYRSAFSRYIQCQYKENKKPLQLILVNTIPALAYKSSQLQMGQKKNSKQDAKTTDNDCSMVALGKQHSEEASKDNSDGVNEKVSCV
Chain of D(3) dopamine receptor (Homo sapiens) (P35462 whole entry): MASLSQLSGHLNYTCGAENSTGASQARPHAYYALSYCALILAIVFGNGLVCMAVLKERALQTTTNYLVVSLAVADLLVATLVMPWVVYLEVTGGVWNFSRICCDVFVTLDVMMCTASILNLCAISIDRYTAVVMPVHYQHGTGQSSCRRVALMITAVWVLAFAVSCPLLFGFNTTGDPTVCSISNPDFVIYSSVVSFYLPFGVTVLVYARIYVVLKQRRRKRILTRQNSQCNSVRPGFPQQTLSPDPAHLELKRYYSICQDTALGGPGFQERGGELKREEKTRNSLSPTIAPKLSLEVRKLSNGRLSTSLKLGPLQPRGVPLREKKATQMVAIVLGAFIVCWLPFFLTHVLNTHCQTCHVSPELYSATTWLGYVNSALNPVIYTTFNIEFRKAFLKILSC
Chain of Cannabinoid receptor 1 (Rattus norvegicus) (P20272 whole entry): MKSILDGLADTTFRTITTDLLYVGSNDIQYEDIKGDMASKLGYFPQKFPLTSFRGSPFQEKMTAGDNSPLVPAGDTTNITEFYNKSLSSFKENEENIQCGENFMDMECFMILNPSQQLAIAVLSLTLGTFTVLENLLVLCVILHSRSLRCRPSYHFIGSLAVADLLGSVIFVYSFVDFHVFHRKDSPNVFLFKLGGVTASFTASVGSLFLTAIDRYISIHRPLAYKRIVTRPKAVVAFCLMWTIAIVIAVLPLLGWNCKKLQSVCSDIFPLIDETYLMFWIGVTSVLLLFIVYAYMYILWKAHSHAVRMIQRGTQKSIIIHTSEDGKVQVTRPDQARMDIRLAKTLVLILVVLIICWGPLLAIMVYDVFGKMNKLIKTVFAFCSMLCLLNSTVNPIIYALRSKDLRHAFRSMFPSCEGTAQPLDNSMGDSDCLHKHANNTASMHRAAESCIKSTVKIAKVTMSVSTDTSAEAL

Structure (SMILES)	Activity [1] [%]	Activity [2] [%]	Ki [3] [nM]	logP [5]	pKa [7]	further results
N#Cc1cccnc1N1CCN(CCNC(=O)c2ccc(F)cc2)CC1	1	32	0.93	2.37	6.4	Activity [4]: 0%; Drug uptake [6]: < 0.1 µg/mL; Activity [8]: 29%; concentration at 0.25 h [9]: 0.13 µg/mL; concentration at 0.25 h [10]: 470 ng/g; Activity [11]: 9.9%; Activity [12]: 7.2%; Activity [13]: 53%; Activity [14]: Active
O=C(NCCN1CCN(c2noc3ccccc23)CC1)c1ccc(F)cc1	21	89	0.34	3.79	6.43	logD [15]: 3.75
COc1cccc(C(=O)NCCN2CCN(c3noc4ccccc34)CC2)c1	13	84	1.93		6.24	
COc1cccc(C(=O)NCCN2CCN(c3ncccc3C#N)CC2)c1	8.3	4.4	1.52	2.55	6.71	Activity [4]: 3.2%; Drug uptake [6]: 0.1 µg/mL; Activity [8]: 9.3%; Activity [11]: 6.5%; Activity [12]: 5.1%; concentration at 0.5 h [16]: 0.37 µg/mL; Activity [13]: 24%; concentration at 0.5 h [17]: 140 ng/g; Activity [14]: Active
Cc1ccc(N2CCN(CCNC(=O)c3ccc(F)cc3)CC2)cc1	21	29	2.64		6.31	
N#Cc1ccc(N2CCN(CCNC(=O)c3ccc(F)cc3)CC2)cc1	4.6	0	32.7	3.07	6.43	
O=C(NCCN1CCN(c2ccc(Cl)cn2)CC1)c1ccc(F)cc1	33	43	2.92	3.42	6.58	
O=C(NCCN1CCN(c2ccc(Cl)cc2)CC1)c1ccc(F)cc1	29	48	1.76	3.75	6.46	

Now from value to molecule, other results behind:

Activity [1] [%]	Activity [2] [%]	Ki [3] [nM]	logP [5]	pKa [7]	Structure (SMILES)	further results
27	0	63.9			COc1cccc(C(=O)NCCN2CCN(c3ccc(C#N)cc3)CC2)c1	
15			3.29	6.45	COc1cccc(C(=O)NCCN2CCN(c3ccc(Cl)cn3)CC2)c1	
7.2				6.46	COc1cccc(C(=O)NCCN2CCN(c3ccc(C)cc3)CC2)c1	logD [15]: 2.78
22	7.8	4.97		6.19	COc1cccc(C(=O)NCCN2CCN(c3ccc(Cl)cc3)CC2)c1	
